The source of these data is the array DNA melting data of Ke et al. (doi:10.1101/2024.01.08.574731).

The nature of series [1]: melting temperature; fluorescence melt of hairpins on a sequencing array, two-state fit, raised by 9.35 °C to match UV melts. Particulars: sodium 0.088 M. Summed up:
(§1)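 Melting temperature and folding enthalpy were derived from bootstrapped two-state fits. The fitted temperatures were raised by 9.35 °C to agree with UV melts, and four replicates were combined by inverse variance. The underlying data were Cy3 fluorescence images of library hairpins, with annealed Cy3 and quencher oligos, on a sequenced MiSeq flow cell in 50 mM Na-HEPES pH 8.0, 25 mM NaCl, taken in 2.5 °C steps up to 60 °C, normalised to pre-quench Cy3 and to control constructs.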

Series [2] is described as follows: folding enthalpy; higher = less favourable; fluorescence melt of hairpins on a sequencing array, two-state fit. Particulars: sodium 0.088 M. Summed up:
as §1

As to GATCGCCCTTGCGATC ((((((....)))))), the Tm in series [1] came to 66.9 °C. Besides, in series [2], the folding enthalpy was -29.8 kcal/mol.
Taken in the same sequence, the figures for GATCGCAGTGGCGATC ((((((....)))))) were 67.5 °C and -31.5 kcal/mol.
In the same order, the values of GGGAGCGAAAGCTTACCC ((((((....)))..))) are 42.5 °C and -16.9 kcal/mol.
Taken in the same sequence, the figures for GTCAACTCGAAAGAGGAC (((..(((....)))))) were 33.2 °C and -20.3 kcal/mol.
Take GGATTTGGAAACAAATCC (((((((....))))))): the Tm in series [1] came out at 58.2 °C. In series [2], the folding enthalpy was -44.3 kcal/mol.
Taken in the same sequence, the figures for GGCTGTCGAAAGACTGCC (((.(((....))).))) were 63 °C and -41.2 kcal/mol.
With GATCCATCTTTGGATC ((((((....)))))), the Tm in series [1] worked out at 52.6 °C. In addition, in series [2], the folding enthalpy was -37.5 kcal/mol.
In the same order, the values of ATCTGGAAACAGAT (((((....))))) are 39.1 °C and -18.3 kcal/mol.
Regarding GGCGTAGGAAACTATGCC (((.(((....))).))), in series [1], the Tm stood at 53.5 °C. The folding enthalpy in series [2] was -41.8 kcal/mol.
In the same order, the values of GATAAGCGAAAGCTATC (((.(((....)))))) are 42.8 °C and -14.7 kcal/mol.
GCGTTCCACGC ((((...)))): the Tm in series [1] came to 59.7 °C. Further, in series [2], the folding enthalpy is -25.3 kcal/mol.
Taken in the same sequence, the figures for GCGGCAGGAAACCGCCAC (.(((.(....).))).) were 47.5 °C and -12.7 kcal/mol.
Taken in the same sequence, the figures for GTGCGTGCGAAAGCACAC (((..(((....)))))) were 63.5 °C and -9.15 kcal/mol.
Consider GATCACTGTGGTGATC ((((((....)))))), for which the Tm in series [1] is 59.4 °C. Moreover, the folding enthalpy in series [2] was -45.6 kcal/mol.
In the same order, the values of GATCGAGCATTCGATC ((((((....)))))) are 58.2 °C and -42.6 kcal/mol.
In the same order, the values of GTATTTCGAAAGAATAC (((.(((....)))))) are 31.1 °C and -14.1 kcal/mol.
In the same order, the values of GATCTTTGCAAAGATC ((((((....)))))) are 50.9 °C and -57.2 kcal/mol.
With GATCGATGCTCGATC ((((((...)))))), the Tm in series [1] was 51.8 °C. Further, the folding enthalpy in series [2] was -37 kcal/mol.
Taken in the same sequence, the figures for GCGTCGCCGAAAGGCCGC (((..(((....)))))) were 57.1 °C and -19.3 kcal/mol.
Taken in the same sequence, the figures for GGTATCTCGAAAGAGACC (((..(((....)))))) were 35.2 °C and -21.1 kcal/mol.
In the same order, the values of GATCATCTGATGATC ((((((...)))))) are 46.3 °C and -37.5 kcal/mol.
Take GTCTCTTCGAAAGAAGAC (((..(((....)))))): in series [1], the Tm was found to be 32 °C. Also, in series [2], the folding enthalpy was -9.3 kcal/mol.
In the same order, the values of GATCAGTGAGCTGATC ((((((....)))))) are 56.2 °C and -36.1 kcal/mol.
Taken in the same sequence, the figures for GTAGTACGAAAGTATAC (((.(((....)))))) were 32 °C and -17.1 kcal/mol.
In the same order, the values of GATCGATGAGTCGATC ((((((....)))))) are 55.5 °C and -41.6 kcal/mol.
For the sequence GGCTTGGCGAAAGCCGCC (((..(((....)))))), the Tm in series [1] turned out to be 68.8 °C. The folding enthalpy in series [2] was -16.6 kcal/mol.
In the same order, the values of GCGTTAGGAAACTAACGC (((((((....))))))) are 65.8 °C and -50.9 kcal/mol.
GTCAGCGAAAGCTTTGAC ((((((....)))..))): the Tm in series [1] was 35 °C. Moreover, the folding enthalpy in series [2] is -15.3 kcal/mol.
Taken in the same sequence, the figures for GATCCTTGTCAGGATC ((((((....)))))) were 50.1 °C and -37.6 kcal/mol.
Regarding GAAGCGGGAAACCGCCTC ((.((((....)))).)), in series [1], the Tm is 36.7 °C. The folding enthalpy in series [2] was -10.8 kcal/mol.
In the same order, the values of GATCGTTCCACGATC ((((((...)))))) are 59.6 °C and -40.1 kcal/mol.
